Results: ChEMBL document CHEMBL1123024, “5,6-Diaryl-2,3-dihydroimidazo[2,1-b]thiazoles: a new class of immunoregulatory antiinflammatory agents” (1985)

Legend:
Format in all cases: functional
Mus musculus [1] = species on record: Mus musculus; test: Immunoregulatory activity against mouse contact sensitivity was evaluated as percent change
How it was run: (§1)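 Male C57B1/6 mice were sensitized with 0.1 mL of 5% oxazolone in absolute ethanol on the clipped abdomen. At 45 h the left hind leg was challenged with 5% oxazolone. Compound was given po in 0.5% tragacanth. Edema was read plethysmographically 24 h later as left minus right leg volume. Six mice vs eight controls; Student's t test.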

Rattus norvegicus [2] = test: Percent change in immune R16 inflammatory lesions in rat adjuvant-induced arthritis at 50 mg/kg
How it was run: (§2)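 Male Wistar rats received 0.75 mg M. butyricum in paraffin oil intradermally into the left hindpaw. Compounds were given daily po in 0.5% tragacanth from the injection day for 17 days, skipping days 4, 5, 11 and 12. Leg volumes were read by mercury displacement: left leg on day 3, both legs on day 16. Eight treated rats vs 16 vehicle controls; Student's t test. ED25 is the dose giving a 25% volume decrease, from at least three doses, with 95% limits by Fieller's theorem.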

Rattus norvegicus [3] = test: Compound was tested by carrageenan -induced paw edema for percent change in paw volume of control sham operated rats at 100 mg/kg.
How it was run: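 Normal, adrenalectomized or sham-operated Lewis rats were dosed po in 0.5% tragacanth, hydrated. 1 h later paw volume was read, then […] of 1% carrageenan in 0.9% saline was injected into the right hindpaw plantar surface. Volume was re-read at 3 h. Percent change, treated vs control; Student's t test.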

Rattus norvegicus [4] = test: Percent change in nonimmune L16 inflammatory lesions in rat adjuvant-induced arthritis at 50 mg/kg; how it was run: as §2
Rattus norvegicus [5] = test: Percent change in nonimmune L3 inflammatory lesions in rat adjuvant-induced arthritis at 50 mg/kg; how it was run: as §2
Mus musculus [6] = species on record: Mus musculus; test: Immunoregulatory activity against oxazolone induced mouse contact sensitivity was evaluated as percent change; how it was run: as §1
Rattus norvegicus [7] = test: The compound was tested for percent change in immune R16 inflammatory lesions in rat adjuvant-induced arthritis at 50 mg/kg; how it was run: as §2
Rattus norvegicus [8] = test: The compound was tested for percent change in nonimmune L16 inflammatory lesions in rat adjuvant-induced arthritis at 50 mg/kg; how it was run: as §2
Rattus norvegicus [9] = test: The compound was tested for percent change in nonimmune L3 inflammatory lesions in rat adjuvant-induced arthritis at 50 mg/kg; how it was run: as §2

Structure (SMILES) | Change (Mus musculus [1]) | Change (Rattus norvegicus [2]) | Change (Rattus norvegicus [3]) | Change (Rattus norvegicus [4]) | Change (Rattus norvegicus [5]) | Change (Mus musculus [6]) | Change (Rattus norvegicus [7]) | Change (Rattus norvegicus [8]) | Change (Rattus norvegicus [9])
COc1cccc(-c2nc3n(c2-c2cccc(OC)c2)CCS3)c1 | 166% | -16% | -3% | -4% | 0% | – | – | – | –
COc1ccc(-c2nc3n(c2-c2ccc(F)cc2)CCS3)cc1 | 103% | 6% | – | -4% | 11% | – | – | – | –
Nc1ccc(-c2nc3n(c2-c2ccc(N)cc2)CCS3)cc1 | 36% | 0% | – | -10% | -15% | – | – | – | –
CC(C)(C)C(=O)Nc1ccc(-c2nc3n(c2-c2ccc(NC(=O)C(C)(C)C)cc2)CCS3)cc1 | 15% | -1% | – | -3% | -4% | – | – | – | –
COc1ccc(-c2c(-c3ccccc3)nc3n2CCS3)cc1 | 112% | -6% | – | -11% | -15% | – | – | – | –
c1ccc2c(c1)nc1n2CCS1 | 51% | 7% | – | -2% | -18% | – | – | – | –
CSc1ccc(-c2nc3n(c2-c2ccc(F)cc2)CCS3)cc1 | 44% | 6% | – | 0% | -14% | – | – | – | –
Brc1ccc(-c2nc3n(c2-c2ccc(Br)cc2)CCS3)cc1 | 71% | -46% | – | -42% | -25% | – | – | – | –
CC(=O)Oc1ccc(-c2nc3n(c2-c2ccc(OC(C)=O)cc2)CCS3)cc1 | 101% | -17% | – | -12% | -16% | – | – | – | –
COc1ccc(-c2nc3n(c2-c2ccc(OC)cc2)C(=O)CS3)cc1 | 25% | 0% | – | 4% | -4% | – | – | – | –
COc1ccc(-c2c(-c3ccccc3)nc3n2CCS3)cc1OC | 69% | 11% | – | 1% | 5% | – | – | – | –
CSc1ccc(-c2c(-c3ccc(F)cc3)nc3n2CCS3)cc1 | 122% | -30% | – | -30% | -16% | – | – | – | –
CCN(C)c1ccc(-c2nc3n(c2-c2ccc(N(C)CC)cc2)CCS3)cc1 | 69% | -36% | – | -41% | -31% | – | – | – | –
COc1ccc(-c2nc3n(c2-c2ccc(OC)c(C)c2)CCS3)cc1C | 30% | -19% | – | -20% | -16% | – | – | – | –
COc1ccccc1-c1nc2n(c1-c1ccccc1OC)CCS2 | 95% | -7% | – | -5% | 0% | – | – | – | –
CCSc1nc(-c2ccc(OC)cc2)c(-c2ccc(OC)cc2)n1CC | 65% | -8% | – | -9% | -6% | – | – | – | –
COc1ccc(-c2nc3n(c2-c2ccc(OC)c(OC)c2)CCS3)cc1OC | 48% | 5% | – | -2% | 0% | – | – | – | –
Oc1ccc(-c2nc3n(c2-c2ccc(O)cc2)CCS3)cc1 | 122% | 9% | – | -7% | -9% | – | – | – | –
COc1ccc(-c2c(-c3ccc(F)cc3)nc3n2CC[S+]3[O-])cc1 (stereo not drawn) | – | – | – | – | – | 65% | -39% | -39% | -35%
COc1ccc(-c2nc3n(c2-c2ccccc2)CCS3)cc1OC | 82% | -6% | – | -1% | 8% | – | – | – | –
COc1ccc(-c2nc(SC)[nH]c2-c2ccc(OC)cc2)cc1 | 52% | -38% | – | -45% | -29% | – | – | – | –
Fc1cccc(-c2nc3n(c2-c2cccc(F)c2)CCS3)c1 | 22% | 3% | – | -1% | -1% | – | – | – | –
CCOc1ccc(-c2nc3n(c2-c2ccc(OCC)cc2)CCS3)cc1 | 150% | -32% | – | -34% | -22% | – | – | – | –
